Assay results published in publication PMC11027041 (RSC Advances, 2024).

How the values were obtained:
SNB-19 = test: NCI-60 antiproliferative screening; type: cell-based; conditions: Homo sapiens, SNB-19, read-out: percent inhibition
COLO 205 = test: NCI-60 antiproliferative screening; type: cell-based; conditions: Homo sapiens, COLO 205, read-out: percent inhibition
MOLT-4 = test: NCI-60 antiproliferative screening; type: cell-based; conditions: Homo sapiens, MOLT-4, read-out: percent inhibition
MDA-MB-435 = test: NCI-60 antiproliferative screening; type: cell-based; conditions: Homo sapiens, MDA-MB-435, read-out: percent inhibition
HDAC7 = HDAC7 (Homo sapiens, UniProt Q8WUI4); test: In vitro HDAC enzyme assay; type: biochemical
HDAC7, sequence (Q8WUI4 whole entry): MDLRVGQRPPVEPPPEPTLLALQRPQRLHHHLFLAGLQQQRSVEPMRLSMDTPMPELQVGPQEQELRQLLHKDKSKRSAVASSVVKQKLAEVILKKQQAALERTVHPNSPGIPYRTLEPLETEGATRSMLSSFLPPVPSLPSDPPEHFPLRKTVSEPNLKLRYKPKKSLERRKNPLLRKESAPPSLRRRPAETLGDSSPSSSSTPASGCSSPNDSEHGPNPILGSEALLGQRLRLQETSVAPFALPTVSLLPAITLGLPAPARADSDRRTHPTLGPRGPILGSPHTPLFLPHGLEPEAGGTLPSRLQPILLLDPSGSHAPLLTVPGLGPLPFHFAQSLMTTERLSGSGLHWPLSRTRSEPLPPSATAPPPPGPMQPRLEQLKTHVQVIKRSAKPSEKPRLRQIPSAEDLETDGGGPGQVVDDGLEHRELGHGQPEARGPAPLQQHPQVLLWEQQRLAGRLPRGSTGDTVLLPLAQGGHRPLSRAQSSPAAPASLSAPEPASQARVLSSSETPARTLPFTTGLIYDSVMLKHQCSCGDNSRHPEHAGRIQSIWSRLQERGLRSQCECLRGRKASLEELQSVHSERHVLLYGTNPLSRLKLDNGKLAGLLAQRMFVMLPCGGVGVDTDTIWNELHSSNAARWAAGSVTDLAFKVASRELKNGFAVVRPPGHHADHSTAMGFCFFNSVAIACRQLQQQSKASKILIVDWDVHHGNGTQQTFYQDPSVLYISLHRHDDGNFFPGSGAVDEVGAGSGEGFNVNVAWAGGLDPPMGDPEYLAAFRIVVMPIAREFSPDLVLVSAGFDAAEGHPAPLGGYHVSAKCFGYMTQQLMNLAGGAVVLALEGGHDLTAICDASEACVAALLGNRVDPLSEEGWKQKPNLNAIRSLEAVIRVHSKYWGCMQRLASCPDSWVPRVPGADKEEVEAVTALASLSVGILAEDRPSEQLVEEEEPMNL

NCI-H322M = test: NCI-60 antiproliferative screening; type: cell-based; conditions: Homo sapiens, read-out: percent inhibition
[1] = tested on: melanoma cell line SK-MEL-2; test: Cell viability assay; type: cell-based; conditions: Homo sapiens, SK-MEL-2, 72 h, read-out: Antiproliferative IC50 SK-MEL-2
HS 578T = test: NCI-60 antiproliferative screening; type: cell-based; conditions: Homo sapiens, read-out: percent inhibition
HDAC6 = HDAC6 (Homo sapiens, UniProt Q9UBN7); test: In vitro HDAC enzyme assay; type: biochemical
HDAC6, sequence (Q9UBN7 whole entry): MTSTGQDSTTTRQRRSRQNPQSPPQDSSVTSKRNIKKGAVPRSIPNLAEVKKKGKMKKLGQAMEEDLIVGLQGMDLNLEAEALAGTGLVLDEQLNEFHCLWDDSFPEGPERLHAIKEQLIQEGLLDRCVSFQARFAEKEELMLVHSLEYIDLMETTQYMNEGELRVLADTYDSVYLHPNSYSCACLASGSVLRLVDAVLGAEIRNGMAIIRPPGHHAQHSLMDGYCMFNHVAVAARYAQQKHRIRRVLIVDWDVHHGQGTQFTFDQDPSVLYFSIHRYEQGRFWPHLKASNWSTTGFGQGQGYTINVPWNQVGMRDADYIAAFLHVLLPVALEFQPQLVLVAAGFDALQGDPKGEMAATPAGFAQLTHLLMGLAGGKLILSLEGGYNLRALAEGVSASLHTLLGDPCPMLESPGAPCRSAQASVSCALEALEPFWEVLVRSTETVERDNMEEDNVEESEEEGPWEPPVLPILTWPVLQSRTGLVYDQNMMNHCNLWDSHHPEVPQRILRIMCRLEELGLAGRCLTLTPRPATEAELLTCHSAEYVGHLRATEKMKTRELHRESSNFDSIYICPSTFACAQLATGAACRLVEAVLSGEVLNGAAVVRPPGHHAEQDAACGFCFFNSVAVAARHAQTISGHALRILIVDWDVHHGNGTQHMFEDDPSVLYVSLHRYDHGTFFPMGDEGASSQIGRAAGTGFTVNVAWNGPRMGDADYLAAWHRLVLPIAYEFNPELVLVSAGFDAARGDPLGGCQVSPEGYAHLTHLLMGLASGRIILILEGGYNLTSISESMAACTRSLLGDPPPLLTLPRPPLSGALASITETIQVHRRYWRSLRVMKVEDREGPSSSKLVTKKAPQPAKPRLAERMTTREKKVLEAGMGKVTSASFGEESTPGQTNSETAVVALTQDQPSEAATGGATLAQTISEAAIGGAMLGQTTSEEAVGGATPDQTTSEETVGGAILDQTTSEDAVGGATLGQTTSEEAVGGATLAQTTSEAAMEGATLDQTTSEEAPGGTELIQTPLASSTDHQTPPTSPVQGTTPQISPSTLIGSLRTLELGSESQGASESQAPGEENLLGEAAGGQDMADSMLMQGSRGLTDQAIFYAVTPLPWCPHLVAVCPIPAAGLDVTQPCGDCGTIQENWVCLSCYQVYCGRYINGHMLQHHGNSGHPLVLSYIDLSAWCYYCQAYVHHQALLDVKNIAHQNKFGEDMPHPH

786-0 = test: NCI-60 antiproliferative screening; type: cell-based; conditions: Homo sapiens, 786-0, read-out: percent inhibition
DU-145 = test: NCI-60 antiproliferative screening; type: cell-based; conditions: Homo sapiens, DU-145, read-out: percent inhibition
U251 = test: NCI-60 antiproliferative screening; type: cell-based; conditions: Homo sapiens, U-251, read-out: percent inhibition
SK-MEL-28 = test: NCI-60 antiproliferative screening; type: cell-based; conditions: Homo sapiens, SK-MEL-28, read-out: percent inhibition
PC-3 = test: NCI-60 antiproliferative screening; type: cell-based; conditions: Homo sapiens, PC-3, read-out: percent inhibition
SN12C = test: NCI-60 antiproliferative screening; type: cell-based; conditions: Homo sapiens, read-out: percent inhibition
MDA-MB-468 = test: NCI-60 antiproliferative screening; type: cell-based; conditions: Homo sapiens, MDA-MB-468, read-out: percent inhibition
SK-OV-3 = test: NCI-60 antiproliferative screening; type: cell-based; conditions: Homo sapiens, SK-OV-3, read-out: percent inhibition
M14 = test: NCI-60 antiproliferative screening; type: cell-based; conditions: Homo sapiens, M14, read-out: percent inhibition
EKVX = test: NCI-60 antiproliferative screening; type: cell-based; conditions: Homo sapiens, read-out: percent inhibition
[2] = tested on: normal bone marrow cells HS-5; test: Cell viability assay; type: cell-based; conditions: 72 h, read-out: Antiproliferative IC50 HS-5
Outline: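 Cells grown in IMDM with 20% FBS, 100 U per mL penicillin and 100 μg per mL streptomycin, then plated in 96-well format. Test compound exposure was 72 h. Alamar blue solution (1 mM, as added) was then applied for a further 5–6 h, and […] was read at 530/590 nm. Data were normalized to vehicle, as means of three independent measurements (standard errors <20%), and IC50 was calculated.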

HOP-62 = test: NCI-60 antiproliferative screening; type: cell-based; conditions: Homo sapiens, HOP-62, read-out: percent inhibition
K-562 = test: NCI-60 antiproliferative screening; type: cell-based; conditions: Homo sapiens, K562, read-out: percent inhibition
MCF7 = test: NCI-60 antiproliferative screening; type: cell-based; conditions: Homo sapiens, MCF7, read-out: percent inhibition
CAKI-1 = test: NCI-60 antiproliferative screening; type: cell-based; conditions: Homo sapiens, CAKI-1, read-out: percent inhibition
UO-31 = test: NCI-60 antiproliferative screening; type: cell-based; conditions: Homo sapiens, UO-31, read-out: percent inhibition
[3] = tested on: fifty-nine cancer cell lines; test: NCI-60 antiproliferative screening, panel summary; type: cell-based; conditions: read-out: percent inhibition of 55 cell lines
CCRF-CEM = test: NCI-60 antiproliferative screening; type: cell-based; conditions: Homo sapiens, read-out: percent inhibition
A498 = test: NCI-60 antiproliferative screening; type: cell-based; conditions: Homo sapiens, A498, read-out: percent inhibition
OVCAR-3 = test: NCI-60 antiproliferative screening; type: cell-based; conditions: Homo sapiens, OVCAR-3, read-out: percent inhibition
OVCAR-4 = test: NCI-60 antiproliferative screening; type: cell-based; conditions: Homo sapiens, OVCAR-4, read-out: percent inhibition
HDAC11 = HDAC11 (Homo sapiens, UniProt Q96DB2); test: In vitro HDAC enzyme assay; type: biochemical
HDAC11, sequence (Q96DB2 whole entry): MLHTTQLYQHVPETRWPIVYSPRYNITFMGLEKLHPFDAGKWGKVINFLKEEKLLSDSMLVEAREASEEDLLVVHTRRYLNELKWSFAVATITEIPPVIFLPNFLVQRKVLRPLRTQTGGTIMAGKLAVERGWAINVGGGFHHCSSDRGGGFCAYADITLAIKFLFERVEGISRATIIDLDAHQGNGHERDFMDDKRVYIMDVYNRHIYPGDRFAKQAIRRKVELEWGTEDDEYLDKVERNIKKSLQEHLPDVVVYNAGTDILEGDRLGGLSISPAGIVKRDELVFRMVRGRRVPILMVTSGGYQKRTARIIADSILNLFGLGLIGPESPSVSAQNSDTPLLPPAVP

MDA-MB-231/ATCC = test: NCI-60 antiproliferative screening; type: cell-based; conditions: Homo sapiens, MDA-MB-231, read-out: percent inhibition
HCC-2998 = test: NCI-60 antiproliferative screening; type: cell-based; conditions: Homo sapiens, HCC 2998, read-out: percent inhibition
HDAC2 = HDAC2 (Homo sapiens, UniProt Q92769); test: In vitro HDAC enzyme assay; type: biochemical
HDAC2, sequence (Q92769 whole entry): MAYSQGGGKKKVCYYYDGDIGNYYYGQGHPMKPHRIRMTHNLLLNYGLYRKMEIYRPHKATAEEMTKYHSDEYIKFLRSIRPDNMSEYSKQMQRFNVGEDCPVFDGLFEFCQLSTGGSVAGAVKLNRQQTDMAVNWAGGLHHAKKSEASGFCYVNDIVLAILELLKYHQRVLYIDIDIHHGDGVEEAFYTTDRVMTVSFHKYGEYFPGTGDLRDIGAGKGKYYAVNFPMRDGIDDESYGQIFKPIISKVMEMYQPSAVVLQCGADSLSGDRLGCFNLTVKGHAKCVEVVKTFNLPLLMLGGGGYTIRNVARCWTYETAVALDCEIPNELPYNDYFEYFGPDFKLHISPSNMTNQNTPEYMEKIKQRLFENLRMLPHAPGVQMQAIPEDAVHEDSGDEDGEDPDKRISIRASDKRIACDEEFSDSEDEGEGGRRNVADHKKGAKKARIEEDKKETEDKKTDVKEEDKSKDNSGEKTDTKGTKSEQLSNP

SF-295 = test: NCI-60 antiproliferative screening; type: cell-based; conditions: Homo sapiens, SF-295, read-out: percent inhibition
HDAC3 = HDAC3 (Homo sapiens, UniProt O15379); test: In vitro HDAC enzyme assay; type: biochemical
HDAC3, sequence (O15379 whole entry): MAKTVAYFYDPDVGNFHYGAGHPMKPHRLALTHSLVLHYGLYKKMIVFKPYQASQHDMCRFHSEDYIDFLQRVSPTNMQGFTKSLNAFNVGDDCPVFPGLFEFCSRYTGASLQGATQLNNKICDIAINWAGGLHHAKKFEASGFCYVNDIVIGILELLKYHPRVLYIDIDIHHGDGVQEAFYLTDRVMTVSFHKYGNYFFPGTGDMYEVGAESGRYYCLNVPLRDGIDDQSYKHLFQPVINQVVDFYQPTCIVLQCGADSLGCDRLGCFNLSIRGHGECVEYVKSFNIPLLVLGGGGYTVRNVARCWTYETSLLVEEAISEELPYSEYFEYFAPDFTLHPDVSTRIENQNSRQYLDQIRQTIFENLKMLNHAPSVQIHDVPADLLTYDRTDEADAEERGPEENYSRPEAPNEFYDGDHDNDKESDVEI
HDAC3, sequence (Q9Y618 395-489 partner limits assumed): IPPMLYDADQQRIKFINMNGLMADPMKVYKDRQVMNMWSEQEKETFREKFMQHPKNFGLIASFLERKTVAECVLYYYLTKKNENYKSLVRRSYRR

BT-549 = test: NCI-60 antiproliferative screening; type: cell-based; conditions: Homo sapiens, BT-549, read-out: percent inhibition
OVCAR-8 = test: NCI-60 antiproliferative screening; type: cell-based; conditions: Homo sapiens, OVCAR-8, read-out: percent inhibition
NCI-H522 = test: NCI-60 antiproliferative screening; type: cell-based; conditions: Homo sapiens, NCI-H522, read-out: percent inhibition
MALME-3M = test: NCI-60 antiproliferative screening; type: cell-based; conditions: Homo sapiens, read-out: percent inhibition
HDAC1 = HDAC1 (Homo sapiens, UniProt Q13547); test: In vitro HDAC enzyme assay; type: biochemical
HDAC1, sequence (Q13547 whole entry): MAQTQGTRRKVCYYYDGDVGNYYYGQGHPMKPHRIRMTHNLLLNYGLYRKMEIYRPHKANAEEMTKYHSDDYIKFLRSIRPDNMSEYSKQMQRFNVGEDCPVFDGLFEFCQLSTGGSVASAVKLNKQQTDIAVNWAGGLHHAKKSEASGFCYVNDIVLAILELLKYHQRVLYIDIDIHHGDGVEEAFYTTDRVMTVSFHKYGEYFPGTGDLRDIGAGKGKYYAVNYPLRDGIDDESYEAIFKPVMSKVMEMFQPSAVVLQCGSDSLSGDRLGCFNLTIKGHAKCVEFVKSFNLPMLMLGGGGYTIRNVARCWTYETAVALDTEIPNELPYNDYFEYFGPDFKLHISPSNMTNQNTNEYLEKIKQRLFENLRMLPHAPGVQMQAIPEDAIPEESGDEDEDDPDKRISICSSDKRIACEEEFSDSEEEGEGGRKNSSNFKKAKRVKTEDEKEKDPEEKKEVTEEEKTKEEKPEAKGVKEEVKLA

COc1ccc(CN2[C@@H](C(=O)NCCCCCCC(=O)NO)Cc3c([nH]c4ccccc34)[C@@H]2C2CC2)cc1 [Compound 13d, (1S,3R)-1-Cyclopropyl-N-(7-(hydroxyamino)-7-oxoheptyl)-2-(4-methoxybenzyl)-2,3,4,9-tetrahydro-1H-pyrido[3,4-b]indole-3-carboxamide] gave an inhibition at 10 µM (SNB-19) of 93.3%, an inhibition at 10 µM (COLO 205) of 100% and an inhibition at 10 µM (MOLT-4) of 87.8%. For the same molecule, the inhibition at 10 µM (MDA-MB-435) was 100%, the IC50 (HDAC7) was greater than 50 µM and the “activity for HDAC7 (in words)” value (HDAC7) was “no activity”. For the same molecule, the inhibition at 10 µM (NCI-H322M) was 90.5%, the IC50 [1] was 0.48 ± 0.01 µM and the inhibition at 10 µM (HS 578T) was 100%. The IC50 (HDAC6) was 0.0045 ± 0.00021 µM, the inhibition at 10 µM (786-0) was 82.7% and the inhibition at 10 µM (DU-145) was 90.6%. It also gave an inhibition at 10 µM (U251) of 100%, an inhibition at 10 µM (SK-MEL-28) of 90.2% and an inhibition at 10 µM (PC-3) of 80.9%. For the same molecule, the inhibition at 10 µM (SN12C) was 92.2%, the inhibition at 10 µM (MDA-MB-468) was 95.9% and the inhibition at 10 µM (SK-OV-3) was 100%. For the same molecule, the inhibition at 10 µM (M14) was 82.4%, the inhibition at 10 µM (EKVX) was 83.2% and the IC50 [2] was greater than 50 µM. The inhibition at 10 µM (HOP-62) was 86%, the inhibition at 10 µM (K-562) was 92.5% and the inhibition at 10 µM (MCF7) was 93.6%. For the same molecule, the inhibition at 10 µM (CAKI-1) was 96%, the inhibition at 10 µM (UO-31) was 92.3% and the inhibition at 10 µM [3] was greater than 80%. For the same molecule, the inhibition at 10 µM (CCRF-CEM) was 80.3%, the inhibition at 10 µM (A498) was 100% and the inhibition at 10 µM (OVCAR-3) was 96.8%. For the same molecule, the inhibition at 10 µM (OVCAR-4) was 59.4%, the IC50 (HDAC11) was 1.8 ± 0.106 µM and the “inhibition of HDAC11 (in words)” value (HDAC11) was “weak inhibition”. The inhibition at 10 µM (MDA-MB-231/ATCC) was 100%, the inhibition at 10 µM (HCC-2998) was 100% and the IC50 (HDAC2) was 0.0235 ± 0.00103 µM. The inhibition at 10 µM (SF-295) was 100%, the IC50 (HDAC3) was 0.0321 ± 0.00144 µM and the inhibition at 10 µM (BT-549) was 74.5%. It also gave an inhibition at 10 µM (OVCAR-8) of 97.3%, an inhibition at 10 µM (NCI-H522) of 100% and an inhibition at 10 µM (MALME-3M) of 98.5%. For the same molecule, the IC50 (HDAC1) was 0.00873 ± 0.00046 µM and the inhibition at 0.5 µM (HDAC1; read-out: Inhibition% (inhibition rate, IR) against HDAC1, at a concentration of 500 nM, duplicate) was 99.2%.
